Experiments:
[1] = Cytotoxicity against human PC3 cells after 48 hrs by MTT assay; format: functional, cell-based, PC-3
Procedure, shortened: (§1)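 Tumor cells in log phase in RPMI 1640 + 10% FBS, seeded at 3×10^4 cells mL-1 and incubated 24 h (37 °C, 5% CO2). Test samples added at pre-set concentrations (6 wells each), doxorubicin as reference; 48 h exposure. MTT (2.5 mg·mL-1 in PBS) added for 4 h, formazan dissolved in DMSO, A570 read.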

[2] = test system: Bcap37; experiment: Cytotoxicity against human Bcap37 cells after 48 hrs by MTT assay; format: functional, cell-based; procedure, shortened: as §1
[3] = Cytotoxicity against human MGC803 cells after 48 hrs by MTT assay; format: functional, cell-based, MGC-803; procedure, shortened: as §1
[4] = test system: HepG2; experiment: Cytotoxicity against human HepG2 cells after 48 hrs by MTT assay; format: functional, cell-based; procedure, shortened: as §1
[5] = target: Telomerase reverse transcriptase (Homo sapiens, UniProt O14746); experiment: Inhibition of telomerase in human MGC-803 cells after 24 hrs by TRAP-PCR-ELISA assay; format: cell-based
Chain of Telomerase reverse transcriptase (O14746 whole entry): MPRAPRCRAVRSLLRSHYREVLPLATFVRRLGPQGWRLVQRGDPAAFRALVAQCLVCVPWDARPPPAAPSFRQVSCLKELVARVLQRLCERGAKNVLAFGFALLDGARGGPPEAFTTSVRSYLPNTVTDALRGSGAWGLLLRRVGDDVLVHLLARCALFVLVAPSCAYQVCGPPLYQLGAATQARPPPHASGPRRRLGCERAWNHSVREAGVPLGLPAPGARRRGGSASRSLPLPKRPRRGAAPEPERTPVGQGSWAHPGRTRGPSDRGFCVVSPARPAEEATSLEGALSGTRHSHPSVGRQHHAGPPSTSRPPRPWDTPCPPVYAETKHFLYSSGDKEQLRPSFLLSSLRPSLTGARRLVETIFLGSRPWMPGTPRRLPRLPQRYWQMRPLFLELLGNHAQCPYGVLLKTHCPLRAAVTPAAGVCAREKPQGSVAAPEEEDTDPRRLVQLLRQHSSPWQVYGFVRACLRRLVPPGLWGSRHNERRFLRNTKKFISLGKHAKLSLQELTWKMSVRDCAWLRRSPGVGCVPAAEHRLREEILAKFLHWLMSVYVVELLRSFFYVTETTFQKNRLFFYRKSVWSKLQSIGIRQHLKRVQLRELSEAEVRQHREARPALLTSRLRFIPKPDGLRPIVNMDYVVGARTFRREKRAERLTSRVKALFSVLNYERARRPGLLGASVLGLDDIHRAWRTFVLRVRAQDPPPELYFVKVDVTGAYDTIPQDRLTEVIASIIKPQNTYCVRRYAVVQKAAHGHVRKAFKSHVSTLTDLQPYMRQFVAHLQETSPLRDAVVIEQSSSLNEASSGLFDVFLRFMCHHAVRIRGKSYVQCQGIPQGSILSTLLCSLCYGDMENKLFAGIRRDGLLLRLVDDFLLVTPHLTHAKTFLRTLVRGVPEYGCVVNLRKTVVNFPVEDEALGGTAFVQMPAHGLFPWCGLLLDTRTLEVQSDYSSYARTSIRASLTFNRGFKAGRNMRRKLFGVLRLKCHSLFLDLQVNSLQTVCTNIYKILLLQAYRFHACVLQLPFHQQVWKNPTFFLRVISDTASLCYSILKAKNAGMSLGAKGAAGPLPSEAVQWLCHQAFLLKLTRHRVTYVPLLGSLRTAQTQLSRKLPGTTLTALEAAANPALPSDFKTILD
Procedure, shortened: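 Cells lysed in RIPA on ice for 30 min; extract incubated with TRAP mix at 25 °C for 30 min, then 35 PCR cycles. Products hybridized to DIG probe, captured on streptavidin, detected with peroxidase anti-DIG at 490 nm; mean±SD.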

[6] = Homo sapiens, PC-3, 48 h, read-out: IC50
[7] = Homo sapiens, Bcap37, 48 h, read-out: IC50
[8] = Homo sapiens, MGC-803, 48 h, read-out: IC50
[9] = Homo sapiens, HepG2, 48 h, read-out: IC50

SMILES	IC50 [1, 6] [µM]	IC50 [2, 7] [µM]	IC50 [3, 8] [µM]	IC50 [4, 9] [µM]	IC50 [5] [µM]	IC50 ([2]; bcap37)	IC50 ([3]; mgc-803)	IC50 ([4]; hepg2)	IC50 ([1]; pc-3)
CC1=NN(C(=O)CCc2ccccc2)C(c2ccccc2O)C1 (centres undefined)	9.38	25.7	24.1	20.6	11				
COc1ccccc1C1CC(C)=NN1C(=O)CN1CCC(OC)CC1 (centres undefined)	27.2	18.8	9.55	22	8.4				
COc1ccccc1C1CC(C)=NN1C(=O)C[N+]1(C)CCCC1 (centres undefined)	11.2	9.98	12.2	32.2	11				
O=C(c1ccccc1)N1N=C(c2cc3ccccc3oc2=O)CC1c1ccccc1 (centres undefined)	5.87	32.2	12.7	36.6	8.74				
CC[N+](C)(CC)CC(=O)N1N=C(C)CC1c1ccccc1OC (centres undefined)	4.17	5.15	3.32	3.67	3.44				
CC1=NN(C(=O)c2ccc(C)cc2)C(c2ccccc2O)C1 (centres undefined)	40.6	9.97	26.3	11.3					
O=C(CN1CCCC1)N1N=C(c2cc3ccccc3oc2=O)CC1c1ccccc1 (centres undefined)	50.2			44.3		Not Active	Not Active		
CC1=NN(C(=O)CN2CC(C)CC(C)C2)C(c2ccccc2O)C1 (centres undefined)	36.4	20.9	30.7	51.9					
CC(=O)Oc1ccccc1C1CC(C)=NN1C(=O)CN1CCCCC1C (centres undefined)	11.1	17.9	5.14		6.2			Not Active	
CC1=NN(C(=O)c2ccccc2Cl)C(c2ccccc2O)C1 (centres undefined)	42.5	30.2	18.3	25.2					
CC(C)(C)NCC(=O)N1N=C(c2cc3ccccc3oc2=O)CC1c1ccccc1 (centres undefined)	16.4	36.2	15.4	31.4					
CCN(CC)C1CCN(CC(=O)N2N=C(c3cc4ccccc4oc3=O)CC2c2ccccc2)CC1 (centres undefined)	26.1	15.5	32.4	19.3					
CC1CCCCN1CC(=O)N1N=C(c2cc3ccccc3oc2=O)CC1c1ccccc1 (centres undefined)	36.3					Not Active	Not Active	Not Active	
CC1CC(C)CN(CC(=O)N2N=C(c3cc4ccccc4oc3=O)CC2c2ccccc2)C1 (centres undefined)						Not Active	Not Active	Not Active	Not Active
CC1=NN(C(=O)CN(C(C)C)C(C)C)C(c2ccccc2O)C1 (centres undefined)	32.3	4.96	31.2	15.1					
CC1=NN(C(=O)CN2CCC(Cl)CC2)C(c2ccccc2O)C1 (centres undefined)	34.8	28.6	30.3	42.1					
CC1=NN(C(=O)c2ccc(C)cc2)C(c2cc(Br)cc(Br)c2O)C1 (centres undefined)	41.2		56.5			Not Active		Not Active	
CC1=NN(C(=O)/C=C/c2ccccc2)C(c2ccccc2O)C1 (centres undefined)	42		39.6	29		Not Active			
CC1=NN(C(=O)CN2CCSCC2)C(c2ccccc2O)C1 (centres undefined)	29.2	20.6	31.5	45.3					
CC1=NN(C(=O)CN2CCCC(C)C2)C(c2ccccc2O)C1 (centres undefined)	35.5	35.6	42.9	17.9					
COc1cccc2c1C(=O)c1c(O)c3c(c(O)c1C2=O)C[C@@](O)(C(=O)CO)C[C@@H]3O[C@H]1C[C@H](N)[C@H](O)[C@H](C)O1 [DOXORUBICIN]	0.87	1.12		1.34					

SMILES	IC50 [1, 6] [µM]	IC50 [2, 7] [µM]	IC50 [3, 8] [µM]	IC50 [4, 9] [µM]	IC50 [5] [µM]	IC50 ([2]; bcap37)	IC50 ([3]; mgc-803)	IC50 ([4]; hepg2)	IC50 ([1]; pc-3)
CC1=NN(C(=O)CCc2ccccc2)C(c2cc(Br)ccc2O)C1 (centres undefined)	16.2	41.3	21.2	17.9					
CC1=NN(C(=O)COc2ccc(Cl)cc2)C(c2cc(Br)ccc2O)C1 (centres undefined)	49	36.8	23.6					Not Active	
Cc1ccc(S(=O)(=O)N2N=C(c3cc4ccccc4oc3=O)CC2c2ccccc2)cc1 (centres undefined)	48.6	30.3	50.2					Not Active	
Cc1ccc(C(=O)N2N=C(c3cc4ccccc4oc3=O)CC2c2ccccc2)cc1 (centres undefined)	13.2	26.1	31.3	52.3					
CCN(CC)CC(=O)N1N=C(C)CC1c1ccccc1O (centres undefined)	25.9	45.7	39.8	51.6					
CC1=NN(C(=O)CN2CCC(c3ccccc3)CC2)C(c2ccccc2O)C1 (centres undefined)	20.4	33.7	12.3	23.3					
CN1CCN(CC(=O)N2N=C(c3cc4ccccc4oc3=O)CC2c2ccccc2)CC1 (centres undefined)	25.8	16.9	46.1	33.1					
O=C(CNC1CCCCC1)N1N=C(c2cc3ccccc3oc2=O)CC1c1ccccc1 (centres undefined)	48.5	38.3	26.4	34.4					
CC1=NN(S(=O)(=O)c2ccc(C)cc2)C(c2cc(Br)ccc2O)C1 (centres undefined)	33.2	36.8	30.7	20.8					
CC1=NN(C(=O)COc2ccc(Cl)cc2)C(c2cc(Br)cc(Br)c2O)C1 (centres undefined)	40.2	46.3	50					Not Active	
CC1CCCN(CC(=O)N2N=C(c3cc4ccccc4oc3=O)CC2c2ccccc2)C1 (centres undefined)	28.3					Not Active	Not Active	Not Active	
CC1=NN(C(=O)c2ccc(C)cc2)C(c2cc(Br)ccc2O)C1 (centres undefined)	41.2	32.6	21	23.2					
CC1=NN(C(=O)CCc2ccccc2)C(c2cc(Br)cc(Br)c2O)C1 (centres undefined)	11.3	27.2	17.1	9.17					
CC1=NN(C(=O)c2ccc([N+](=O)[O-])cc2)C(c2ccccc2O)C1 (centres undefined)	36.6	45.2	50	30.1					
CC(C)(C)OC(=O)N1CCN(CC(=O)N2N=C(c3cc4ccccc4oc3=O)CC2c2ccccc2)CC1 (centres undefined)	36.4	29.7		28.4			Not Active		
CC1=NN(S(=O)(=O)c2ccc([N+](=O)[O-])cc2)C(c2cc(Br)cc(Br)c2O)C1 (centres undefined)	50		40.1			Not Active		Not Active	
CC1=NN(C(=O)CN(CC(C)C)CC(C)C)C(c2ccccc2O)C1 (centres undefined)	32.2	40.5	30	49.2					
CC(=O)Oc1ccccc1C1CC(C)=NN1C(=O)CN(C(C)C)C(C)C (centres undefined)	24.5	19.4	20.1	34.1					
O=C(CNC1CC1)N1N=C(c2cc3ccccc3oc2=O)CC1c1ccccc1 (centres undefined)	28.5					Not Active	Not Active	Not Active	
CCC(=O)N1N=C(C)CC1c1cc(Br)ccc1O (centres undefined)	37.8	20.8	50.3					Not Active	

Source: ChEMBL document CHEMBL3785019, “Dihydropyrazole derivatives as telomerase inhibitors: Structure-based design, synthesis, SAR and anticancer evaluation in vitro and in vivo” (Eur J Med Chem, 2016)
